Results from different studies.
Protocols differ between the studies behind these lines.
Target: Macrophage-stimulating protein receptor (MST1R, Homo sapiens, UniProt Q04912)

CO[C@@H](C)c1c(Nc2ccc([C@@H](N(C)C(=O)C3CCS(=O)(=O)CC3)C(F)(F)F)cc2)cnc2cc(Cl)nn12
remaining binding (cell-free assay, competition with immobilised ligand; 1 µM): 100%

Cc1cnc(Nc2ccc(C(=O)N3CCC(N4CCCC4)CC3)cc2)nc1-c1cc2ccccc2s1
remaining binding (binding, competition with immobilised ligand; 1 µM): 83%

Cc1nc(N2CC[C@@H](O)C2)ncc1-c1cc(C(F)(F)F)cc2[nH]ncc12
remaining binding (cell-free assay, competition with immobilised ligand; 1 µM): 100%

O=C(c1ccc(Nc2nccc(-c3cc4ccccc4s3)n2)cc1)N1CCC(N2CCCC2)CC1
remaining binding (binding, competition with immobilised ligand; 1 µM): 88%

NS(=O)(=O)c1cc(NC(=O)Cc2ccccc2)ccc1Oc1cccc(Cl)c1
remaining binding (cell-free assay, competition with immobilised ligand; 1 µM): 97%

O=C(NCCCN1CCOCC1)c1ccc(Nc2ncc(Cl)c(-c3ccc(Cl)s3)n2)cc1
remaining binding (binding, competition with immobilised ligand; 1 µM): 67%

CNC(=O)[C@@H]1CC[C@@H](n2c(-c3ccc4cnccc4c3)nc3ccc(C(=O)NCc4cccc(C(N)=O)c4)cc32)C1
remaining binding (binding, competition with immobilised ligand; 1 µM): 87%

COc1ccnn2ncc(-c3ccnc(N(C)C)n3)c12
remaining binding (binding; 1 µM): 100%

C=CC(=O)N1CCC(C(=O)NCC(=O)N2CCN(c3nc(-c4cnc(N)nc4C(F)F)nc(N4CCOCC4)n3)CC2)CC1
remaining binding (binding, competition with immobilised ligand; 1 µM): 100%

CCN1CCN(Cc2ccc(C(=O)Nc3ccc(C)c(Oc4ccc5c(c4)CC(=O)N5)c3)cc2C(F)(F)F)CC1
remaining binding (binding, competition with immobilised ligand; 1 µM): 88%

N[C@H]1CCN(c2nccc(-c3cnn4ncccc34)n2)C1
remaining binding (binding; 1 µM): 82%

FC(F)(F)Oc1cccc(-c2cnc3ccc(-c4ccncc4)nn23)c1
remaining binding (cell-free assay, competition with immobilised ligand; 5 µM): 79%

CNC(=O)Nc1ccc2c(c1)[C@@]1(CC2)OC(=O)N(CC(=O)N(Cc2ccc(F)cc2)[C@@H](C)C(F)(F)F)C1=O
remaining binding (cell-free assay, competition with immobilised ligand; 1 µM): 100%

CN(c1nccc(-c2cnn3ncccc23)n1)C1CC1
remaining binding (binding; 1 µM): 100%

COc1cnc(Nc2cccc(S(N)(=O)=O)c2)nc1N1CCN(c2ccccc2)C(=O)C1
remaining binding (binding, competition with immobilised ligand; 1 µM): 100%

CC1CCCN1c1nccc(-c2cnn3ncccc23)n1 (stereo not drawn)
remaining binding (binding; 1 µM): 100%

O=C(NCC1CCOCC1)c1n[nH]cc1NC(=O)c1c(F)cccc1F
remaining binding (binding, competition with immobilised ligand; 1 µM): 100%

Cc1c[nH]c2nccc(Oc3c(F)cc(Nc4cc(Cl)nc(N)n4)cc3F)c12
remaining binding (cell-free assay, competition with immobilised ligand; 0.1 µM): 74%

C[C@@H]1CCN(c2nccc(-c3cnn4ncccc34)n2)C1
remaining binding (binding; 1 µM): 100%

C[C@@H]1CN(c2cc(-c3n[nH]c4ccc(OC5(C)CC5)cc34)ncn2)C[C@H](C)O1
remaining binding (cell-free assay, competition with immobilised ligand; 0.1 µM): 100%

CN(CCCC(F)(F)F)c1nccc(-c2cnn3ncccc23)n1
remaining binding (binding; 1 µM): 100%
